This passage reports IC50, Activity and Ratio IC50 results from ChEMBL document CHEMBL1137570, “3-substituted 7-phenyl-pyrroloquinolinones show potent cytotoxic activity in human cancer cell lines” (J Med Chem, 2007).

The nature of experiment [1]: Cytotoxicity againat taxol-resistant human A549T24 cells after 72 hrs by MTT assay. The note with it: A549, 72 h. In kind it is functional, cell-based. A general note: Tetrazolium dyes change colour on reduction, which living cells bring about.
Experiment [2] deals with A549. As to the kind of experiment: Cell cycle arrest in human A549 cells assessed as accumulation at sub Go phase at 0.1 uM after 24 hrs. In kind it is functional.
The test system of experiment [3] is HeLa. As to the kind of experiment: Cytotoxicity against human HeLa cells after 72 hrs by MTT assay. In kind it is functional, cell-based. The method in brief: (§1)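 MTT assay. Cells seeded at 7 × 10³ per well; after 24 h, exponentially growing cells were exposed to compound (final 0.005–100 µM) for 72 h. MTT was added for 4 h, then 10% SDS in 0.01 N HCl for 18 h at 37 °C. Absorbance read at 550 nm; survival given as % of untreated cells. IC50 from 6-8 replicate wells, ≥2 independent experiments.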

In experiment [4] the test system is A549. As to the kind of experiment: Cell cycle arrest in human A549 cells assessed as accumulation at G1 phase at 0.1 uM after 24 hrs. In kind it is functional. The gist of the method:
(§2)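 A549 cells grown 24 h in drug-free medium or with compound at 0.1 or 1 µM. Cells were trypsinized, washed twice in PBS, fixed in cold 70% ethanol (30 min, -20 °C), then washed in citrate phosphate buffer and PBS. RNase (100 µg/mL) for 30 min at 37 °C, then propidium iodide (100 µg/mL) for 30 min at room temperature. Flow cytometry at 488/525 nm, ≥15 000 events, 3-4 repeats.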

Experiment [5] deals with A549. As to the kind of experiment: Cytotoxicity against human A549 cells after 72 hrs by MTT assay. In kind it is functional, cell-based. Conditions: A549, 72 h. The method in brief:
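MTT assay. Cells seeded at 7 × 10³ per well; after 24 h, exponentially growing cells were exposed to compound (final 0.005–100 µM) for 72 h. MTT was added for 4 h, then 10% SDS in 0.01 N HCl for 18 h at 37 °C. Absorbance read at 550 nm; survival given as % of untreated cells.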

The subject of experiment [6] is OE33. As to the kind of experiment: Cytotoxicity against human OE33 cells after 72 hrs by MTT assay. In kind it is functional, cell-based. The note with it: OE33, 72 h. The method in brief: as §1
For experiment [7], the system named is PT-45. As to the kind of experiment: Cytotoxicity against human PT45 cells after 72 hrs by MTT assay. Conditions: PT-45, 72 h. In kind it is functional, cell-based. The method in brief:
as §1

Experiment [8] can be described thus: Cytotoxicity against human H295R cells after 72 hrs by MTT assay. In kind it is functional, cell-based. The note with it: NCI-H295R. The gist of the method: as §1
In experiment [9] the test system is ARO. As to the kind of experiment: Cytotoxicity against human Aro cells after 72 hrs by MTT assay. In kind it is functional, cell-based. The method in brief:
as §1

Experiment [10] deals with OVCAR-3. As to the kind of experiment: Cytotoxicity against human Ovcar3 cells after 72 hrs by MTT assay. Type of experiment: functional, cell-based. The note with it: OVCAR-3, 72 h. The gist of the method: as §1
In experiment [11] the test system is HT-29. As to the kind of experiment: Cytotoxicity against human HT29 cells after 72 hrs by MTT assay. Type of experiment: functional, cell-based. The note with it: HT-29, 72 h. The gist of the method:
as §1

In experiment [12] the test system is A549. As to the kind of experiment: Cell cycle arrest in human A549 cells assessed as accumulation at S phase at 0.1 uM after 24 hrs. Type of experiment: functional. The gist of the method: as §2
Experiment [13] relates to A549. As to the kind of experiment: Cell cycle arrest in human A549 cells assessed as accumulation at G1 phase at 1 uM after 24 hrs. Type of experiment: functional. The gist of the method: as §2
The test system of experiment [14] is MCF7. As to the kind of experiment: Cytotoxicity against human MCF7 cells after 72 hrs by MTT assay. In kind it is functional, cell-based. Conditions: MCF7, 72 h. The method in brief:
as §1

In experiment [15] the test system is A549. As to the kind of experiment: Cell cycle arrest in human A549 cells assessed as accumulation at sub Go phase at 1 uM after 24 hrs. Type of experiment: functional.
The subject of experiment [16] is A549. As to the kind of experiment: Resistance index, ratio of IC50 for A549 cells to IC50 for A549T12 cells. Type of experiment: functional, Homo sapiens.
The test system of experiment [17] is A549. As to the kind of experiment: Cell cycle arrest in human A549 cells assessed as accumulation at S phase at 1 uM after 24 hrs. Type of experiment: functional. The gist of the method:
as §2

For experiment [18], the system named is OE19. As to the kind of experiment: Cytotoxicity against human OE19 cells after 72 hrs by MTT assay. In kind it is functional, cell-based. Conditions: OE19, 72 h. The method in brief:
as §1

Experiment [19] relates to A549. As to the kind of experiment: Cell cycle arrest in human A549 cells assessed as accumulation at G2/M phase at 1 uM after 24 hrs. Type of experiment: functional. The gist of the method: as §2
Experiment [20] is described as follows: Cytotoxicity againat taxol-resistant human A549T12 cells after 72 hrs by MTT assay. In kind it is functional, cell-based. Conditions: A549, 72 h.
Experiment [21] concerns A549. As to the kind of experiment: Cell cycle arrest in human A549 cells assessed as accumulation at G2/M phase at 0.1 uM after 24 hrs. Type of experiment: functional. The gist of the method:
as §2

Experiment [22] deals with HepG2. As to the kind of experiment: Cytotoxicity against human HepG2 cells after 72 hrs by MTT assay. The note with it: HepG2, 72 h. Type of experiment: functional, cell-based. The gist of the method: as §1

As a reminder, the IC50 is the concentration that inhibits the measured activity by half. A higher IC50 goes with weaker potency in that assay. On to `O=c1cc(-c2ccccc2)[nH]c2ccc3c(ccn3CC3CC3)c12`, for which the IC50 in experiment [1] is 20 nM; in experiment [3] it was 20 nM; in experiment [5] it was 20 nM; in [6] it was 20 nM; in experiment [7], 20 nM; in experiment [8] it was 10 nM. The IC50 in experiment [9] amounted to 30 nM; in experiment [10], 10 nM; in experiment [11] it was 60 nM; in experiment [14], 40 nM; in experiment [18] it was 100 nM; in [20], 20 nM. In addition, the IC50 in [22] worked out at 20 nM. Further, the Activity in experiment [2] amounted to 0.4%; in experiment [4], 16.5%; in experiment [12], 7%; in [13], 16.3%; in [15], 0.3%; in [17] it was 8.6%. Besides, the Activity is 74.6% in experiment [19] and 75.7% in experiment [21]. Besides, the Ratio IC50 in experiment [16] is 1.

In the case of `CC[C@]1(O)C[C@H]2CN(CCc3c([nH]c4ccccc34)[C@@](C(=O)OC)(c3cc4c(cc3OC)N(C=O)[C@H]3[C@@](O)(C(=O)OC)[C@H](OC(C)=O)[C@]5(CC)C=CCN6CC[C@]43[C@@H]65)C2)C1` [VINCRISTINE], the concentration for half-maximal inhibition (IC50) was 5 nM in experiment [3]; 30 nM in experiment [5]; 30 nM in [6]; 4 nM in experiment [7]; 90 nM in experiment [8]; 0.3 nM in [9]. For the same compound, the IC50 in experiment [10] was found to be 20 nM; in experiment [11] it was 10 nM; in [14] it was 20 nM; in experiment [18] it was 50 nM; in [22] it was 200 nM. Also, the Activity in [13] amounted to 46.8%; in experiment [15], 0.5%; in experiment [17], 7.9%; in experiment [19], 45.2%.

With `CCn1ccc2c3c(=O)cc(-c4ccccc4)[nH]c3ccc21`, the IC50 in experiment [1] is 30 nM; in experiment [3] it was 10 nM; in [5] it was 30 nM; in experiment [6], 200 nM; in experiment [7], 30 nM; in experiment [8], 30 nM. Besides, the half-inhibitory concentration (IC50) in experiment [9] was 30 nM; in [10] it was 40 nM; in experiment [11], 30 nM; in experiment [14], 40 nM; in experiment [18], 80 nM; in experiment [20] it was 30 nM. In experiment [22], this compound came in with an IC50 of 50 nM. Also, the Activity in experiment [2] is 0.6%; in experiment [4] it was 11.7%; in experiment [12] it was 8.1%; in [13], 14.1%; in experiment [15], 0.4%; in [17] it was 8.1%. The values for the Activity in experiment [19] and in [21] were 77.3% and 79.8%, respectively. Further, the Ratio IC50 in experiment [16] turned out to be 1.

For the compound `CCN(CC)CCn1ccc2c3c(O)cc(-c4ccccc4)nc3ccc21`, the results for the IC50 in [6] and in [18] were 16000 nM and 10000 nM, respectively.

In the case of `O=c1cc(-c2ccccc2)[nH]c2ccc3c(ccn3Cc3ccccc3)c12`, the 50% inhibitory concentration (IC50) is 200 nM in experiment [1]; 100 nM in experiment [3]; 100 nM in [5]; 100 nM in [6]; 80 nM in experiment [7]; 400 nM in [8]. Besides, the IC50 in experiment [9] came to 300 nM; in [10], 500 nM; in [11], 400 nM; in [14], 300 nM; in experiment [18], 500 nM; in [20], 100 nM. The compound also registered an IC50 in [22] of 700 nM. Further, the Activity in experiment [2] is given as 1.1%; in experiment [4], 78.9%; in experiment [12] it was 9.7%; in [13], 14.6%; in experiment [15], 0.5%; in experiment [17], 9.4%. In addition, the figures for the Activity in [19] and in [21] were 75.8% and 10.4%, respectively. In addition, in experiment [16], the Ratio IC50 amounted to 1.

As for `Cn1ccc2c3c(=O)cc(-c4ccccc4)[nH]c3ccc21`, the IC50 in experiment [1] amounted to 200 nM; in experiment [3], 100 nM; in [5] it was 300 nM; in experiment [6], 800 nM; in experiment [7] it was 100 nM; in [8] it was 90 nM. In addition, the 50% inhibitory concentration (IC50) in [9] was found to be 300 nM; in experiment [10], 700 nM; in [11], 300 nM; in [14], 400 nM; in experiment [18] it was 100 nM; in [20], 300 nM. For the same compound, 1000 nM corresponded to half-maximal inhibition in experiment [22] (IC50). Moreover, the Activity in experiment [2] is 6.4%; in experiment [4] it was 66.9%; in experiment [12], 8.8%; in experiment [13], 15.6%; in experiment [15] it was 0.3%; in experiment [17], 9.2%. The figures for the Activity in experiment [19] and in experiment [21] were 74.9% and 18.2%, respectively. Moreover, the Ratio IC50 in experiment [16] came to 1.

On to `CC(=O)O[C@H]1C(=O)[C@@]2(C)[C@H]([C@H](OC(=O)c3ccccc3)[C@]3(O)C[C@H](OC(=O)[C@H](O)[C@@H](NC(=O)c4ccccc4)c4ccccc4)C(C)=C1C3(C)C)[C@]1(OC(C)=O)CO[C@@H]1C[C@@H]2O` [PACLITAXEL], for which the IC50 in experiment [1] worked out at 102 nM; in experiment [3], 8 nM; in experiment [6], 200 nM; in experiment [7], 5 nM; in experiment [8] it was 80 nM; in experiment [9], 0.2 nM. The IC50 in experiment [10] was 10 nM; in [11] it was 50 nM; in experiment [14] it was 7 nM; in experiment [18] it was 400 nM; in experiment [20] it was 60 nM; in experiment [22], 300 nM.

In the case of `O=c1cc(-c2ccccc2)[nH]c2ccc3[nH]ccc3c12`, the values for the IC50 in experiment [6] and in experiment [18] were 2000 nM and 1000 nM, respectively.

On to `CCCCn1ccc2c3c(=O)cc(-c4ccccc4)[nH]c3ccc21`, for which the IC50 in [1] was found to be 30 nM; in experiment [3] it was 20 nM; in experiment [5], 30 nM; in experiment [6], 60 nM; in [7], 40 nM; in experiment [8], 10 nM. Besides, the IC50 is 30 nM in [9]; 10 nM in experiment [10]; 30 nM in experiment [11]; 60 nM in experiment [14]; 7 nM in [18]; 20 nM in experiment [20]. For the same compound, the midpoint of inhibition in experiment [22], the IC50, lay at 20 nM. The Activity was 0.2% in experiment [2]; 11.8% in experiment [4]; 7.7% in experiment [12]; 12.9% in experiment [13]; 0.4% in [15]; 9.2% in [17]. The Activity in experiment [19] is recorded as 77.6%; in experiment [21] it was 80.4%.
